Square brackets hold non-standard residues; d marks the D form. Peptide text beside a SMILES is read from it. * marks the point of attachment. OBzl(3,5-(CF3)2) = FC(F)(F)c1cc(CO*)cc(C(F)(F)F)c1
Tests used:
[1] = biological target: T1, Delta-type opioid receptor (Homo sapiens, UniProt P41143); test: Agonist activity at human delta opioid receptor expressed in HN9.10 cells assessed by [35S]GTP-gamma-S binding assay relative to control; type: functional, cell-based
Method in brief: (§1)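 Membranes (10 μg) from transfected cells stably expressing hDOR or rMOR, in 1 mL of 50 mM HEPES pH 7.4 with 1 mM EDTA, 5 mM MgCl2, 30 μM GDP, 1 mM DTT, 100 mM NaCl, 0.1 mM PMSF, 0.1% BSA and 0.1 nM [35S]GTPγS. Peptide added at various concentrations in duplicate, 90 min at 30 °C, then filtration. Nonspecific binding defined with 10 μM GTPγS. Stimulation taken as % over basal; EC50 and Emax by nonlinear regression from two independent experiments.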

Mu-type opioid receptor [2] = biological target: Mu-type opioid receptor (Cavia porcellus, UniProt P97266); test: Agonist activity at mu opioid receptor in Hartley guinea pig ileum assessed as inhibition of electrically-stimulated muscle contraction; type: functional, tissue-based
Sequence of Mu-type opioid receptor (Cavia porcellus, UniProt P97266) (P97266 whole entry): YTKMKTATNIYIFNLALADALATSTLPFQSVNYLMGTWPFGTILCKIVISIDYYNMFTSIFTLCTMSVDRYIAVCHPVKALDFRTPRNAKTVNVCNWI
Method in brief: (§2)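 Isolated tissues, electrically stimulated at supramaximal voltage: guinea pig (male Hartley) ileum LMMP (1 g tension, Krebs, 0.1 Hz, 0.4 ms) and male ICR mouse vas deferens (0.5 g, Mg-free Krebs, 0.1 Hz, 2.0 ms), both at 37 °C.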

[3] = biological target: Substance-P receptor (Cavia porcellus) (UniProt P30547); test: Antagonist activity at NK1 receptor in Hartley guinea pig isolated ileum assessed as inhibition of substance P-induced muscle contraction; type: functional, tissue-based
Sequence of Substance-P receptor (Cavia porcellus) (P30547 whole entry): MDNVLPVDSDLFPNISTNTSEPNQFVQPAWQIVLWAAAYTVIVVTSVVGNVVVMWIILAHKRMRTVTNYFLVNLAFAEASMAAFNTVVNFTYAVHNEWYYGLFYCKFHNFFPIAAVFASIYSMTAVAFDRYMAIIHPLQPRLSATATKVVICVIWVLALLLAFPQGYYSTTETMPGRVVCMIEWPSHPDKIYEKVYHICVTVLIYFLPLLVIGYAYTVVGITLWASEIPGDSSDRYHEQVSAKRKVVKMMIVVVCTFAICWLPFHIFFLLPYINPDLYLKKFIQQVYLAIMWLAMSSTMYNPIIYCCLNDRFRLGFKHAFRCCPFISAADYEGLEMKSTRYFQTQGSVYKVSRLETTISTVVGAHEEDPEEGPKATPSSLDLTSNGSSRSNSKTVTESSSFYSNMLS
Method in brief: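 Guinea pig ileum LMMP (male Hartley), 1 g tension, in oxygenated Krebs at 37 °C, with 1 μM naloxone present. Substance P dose–response curves were run with and without peptide. Responses were expressed as % of the maximal peak of the control substance P curve, and Ke was derived from these curves.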

[4] = Ratio of IC50 for mu opioid receptor in GPI assay to IC50 for delta opioid receptor in MVD assay; type: functional; method in brief: as §2
[5] = biological target: Mu-type opioid receptor (Cavia porcellus) (UniProt P97266); test: Agonist activity at mu opioid receptor in Hartley guinea pig isolated ileum assessed as muscle contraction at 1 uM relative to KCl; type: functional, tissue-based
Sequence of Mu-type opioid receptor (Cavia porcellus) (P97266 whole entry): as the sequence (P97266 whole entry) above
Method in brief: (§3)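 Guinea pig ileum LMMP (male Hartley) in oxygenated Krebs at 37 °C, 1 g tension, exposed to peptide at the tested antagonist concentration. Any contraction was expressed relative to the initial KCl-induced contraction of the same tissue. Testing stopped at […].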

Mu-type opioid receptor [6] = biological target: T2, Mu-type opioid receptor (Rattus norvegicus, UniProt P33535); test: Agonist activity at rat mu opioid receptor expressed in HN9.10 cells assessed by [35S]GTP-gamma-S binding assay; type: functional, cell-based; method in brief: as §1
T2 sequence (P33535 whole entry): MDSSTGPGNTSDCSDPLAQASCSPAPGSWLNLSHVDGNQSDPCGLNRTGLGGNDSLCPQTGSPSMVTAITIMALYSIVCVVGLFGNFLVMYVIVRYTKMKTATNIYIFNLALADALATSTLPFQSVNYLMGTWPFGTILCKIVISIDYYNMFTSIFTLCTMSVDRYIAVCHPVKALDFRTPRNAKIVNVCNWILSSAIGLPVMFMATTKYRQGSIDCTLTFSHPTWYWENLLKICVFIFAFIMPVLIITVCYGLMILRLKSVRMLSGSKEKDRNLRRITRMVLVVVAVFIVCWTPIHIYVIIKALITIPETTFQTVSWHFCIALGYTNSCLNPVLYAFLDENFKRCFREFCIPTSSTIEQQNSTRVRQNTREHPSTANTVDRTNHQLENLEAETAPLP

[7] = biological target: Substance-P receptor (Cavia porcellus) (UniProt P30547); test: Agonist activity at NK1 receptor in Hartley guinea pig isolated ileum assessed as muscle contraction relative to KCl; type: functional, tissue-based; parameters: concentration or dose not given beside the values; method in brief: as §3
[8] = biological target: Mu-type opioid receptor (Rattus norvegicus) (UniProt P33535); test: Agonist activity at rat mu opioid receptor expressed in HN9.10 cells assessed by [35S]GTP-gamma-S binding assay relative to control; type: functional, cell-based; method in brief: as §1
Sequence of Mu-type opioid receptor (Rattus norvegicus) (P33535 whole entry): as above

[9] = biological target: T1, Delta-type opioid receptor; test: Agonist activity at human delta opioid receptor expressed in HN9.10 cells assessed by [35S]GTP-gamma-S binding assay; type: functional, cell-based; method in brief: as §1
[10] = Ratio of EC50 for rat mu opioid receptor to EC50 for human delta opioid receptor by [35S]GTPgammaS binding assay; type: functional; method in brief: as §1
[11] = Ratio of Ki for rat mu opioid receptor to Ki for human delta opioid receptor
Method in brief: (§4)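 Competition binding on crude membranes (50 μg) from cells stably expressing rMOR ([3H]DAMGO, 1.0 nM) or hDOR ([3H]DPDPE, 1.0 nM). Buffer was 50 mM Tris pH 7.4 with peptidase/protease inhibitors and 1 mg/mL BSA. Ten peptide concentrations were run in duplicate for 3 h at 25 °C, with 10 μM naloxone for nonspecific binding. Separation by filtration and scintillation counting; IC50 by nonlinear regression from two experiments; Ki by Cheng–Prusoff.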

[12] = biological target: T1, Delta-type opioid receptor; test: Displacement of [3H]DPDPE from human delta opioid receptor expressed in HN9.10 cells; type: cell-based
Mu-type opioid receptor [13] = biological target: T2, Mu-type opioid receptor; test: Displacement of [3H]DAMGO from rat mu opioid receptor expressed in HN9.10 cells; type: cell-based; method in brief: as §4

T1 sequence (P41143 whole entry): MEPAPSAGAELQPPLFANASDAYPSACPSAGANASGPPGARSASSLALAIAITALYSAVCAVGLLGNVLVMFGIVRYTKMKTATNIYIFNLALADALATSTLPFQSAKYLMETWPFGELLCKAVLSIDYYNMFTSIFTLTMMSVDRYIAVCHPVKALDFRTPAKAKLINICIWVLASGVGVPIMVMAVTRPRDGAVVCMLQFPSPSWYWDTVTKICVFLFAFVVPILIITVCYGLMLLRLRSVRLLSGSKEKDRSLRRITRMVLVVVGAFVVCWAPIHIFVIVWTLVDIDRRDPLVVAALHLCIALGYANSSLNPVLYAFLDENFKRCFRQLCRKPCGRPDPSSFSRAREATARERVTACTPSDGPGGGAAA

SMILES	Emax [1] [%]	IC50 (Mu-type opioid receptor [2]) [µM]	Ke [3] [nM]	Ratio IC50 [4]	Activity [5] [%]	EC50 (Mu-type opioid receptor [6]) [µM]	Activity [7] [%]	Emax [8] [%]	EC50 [9] [µM]	Ratio EC50 [10]	Ratio Ki [11]	Ki [12] [µM]	Ki (Mu-type opioid receptor [13]) [µM]
CC(C)C[C@H](NC(=O)[C@@H]1CCCN1C(=O)[C@H](CC[S+](C)[O-])NC(=O)[C@H](Cc1ccccc1)NC(=O)CNC(=O)[C@@H](C)NC(=O)[C@@H](N)Cc1ccc(O)cc1)C(=O)N[C@@H](Cc1c[nH]c2ccccc12)C(=O)OCc1cc(C(F)(F)F)cc(C(F)(F)F)c1 (some centres undefined)	52	0.15	7.8	–	–	–	–	–	–	–	–	–	–
CC(C)C[C@H](NC(=O)[C@@H]1CCCN1C(=O)[C@@H](Cc1ccccc1)NC(=O)[C@H](Cc1ccccc1)NC(=O)CNC(=O)[C@@H](C)NC(=O)[C@@H](N)Cc1ccc(O)cc1)C(=O)N[C@@H](Cc1c[nH]c2ccccc12)C(=O)OCc1cc(C(F)(F)F)cc(C(F)(F)F)c1	23	–	70	> 2.4	9	0.35	0	24	0.017	20	4.1	–	–
CC(=O)N[C@@H](Cc1c[nH]c2ccccc12)C(=O)OCc1cc(C(F)(F)F)cc(C(F)(F)F)c1	–	–	250	–	–	–	–	–	–	–	–	–	–
CC(C)C[C@H](NC(=O)[C@@H]1CCCN1C(=O)[C@H](Cc1ccccc1)NC(=O)[C@H](Cc1ccccc1)NC(=O)CNC(=O)[C@@H](C)NC(=O)[C@@H](N)Cc1ccc(O)cc1)C(=O)N[C@@H](Cc1c[nH]c2ccccc12)C(=O)OCc1cc(C(F)(F)F)cc(C(F)(F)F)c1	39	–	14	> 1	7	0.059	0	36	0.021	2.8	1.9	0.015	–
CSCC[C@H](NC(=O)[C@H](Cc1ccccc1)NC(=O)CNC(=O)[C@@H](C)NC(=O)[C@@H](N)Cc1ccc(O)cc1)C(=O)N1CCC[C@H]1C(=O)N[C@@H](CC(C)C)C(=O)N[C@@H](Cc1c[nH]c2ccccc12)C(=O)OCc1cc(C(F)(F)F)cc(C(F)(F)F)c1	45	0.36	25	–	–	–	0	42	0.0029	–	–	–	–
CCCC[C@H](NC(=O)[C@H](Cc1ccccc1)NC(=O)CNC(=O)[C@@H](C)NC(=O)[C@@H](N)Cc1ccc(O)cc1)C(=O)N1CCC[C@H]1C(=O)N[C@@H](CC(C)C)C(=O)N[C@@H](Cc1c[nH]c2ccccc12)C(=O)OCc1cc(C(F)(F)F)cc(C(F)(F)F)c1	130	0.37	7.9	–	–	–	0	–	0.004	–	–	–	–
CC(C)C[C@@H](NC(=O)[C@H](Cc1ccccc1)NC(=O)CNC(=O)[C@@H](C)NC(=O)[C@@H](N)Cc1ccc(O)cc1)C(=O)O [DADLE]	–	0.024	–	–	–	–	–	–	–	–	–	–	–
CC(C)C[C@H](NC(=O)[C@@H]1CCCN1C(=O)[C@H](CC(C)C)NC(=O)[C@H](Cc1ccccc1)NC(=O)CNC(=O)[C@@H](C)NC(=O)[C@@H](N)Cc1ccc(O)cc1)C(=O)N[C@@H](Cc1c[nH]c2ccccc12)C(=O)OCc1cc(C(F)(F)F)cc(C(F)(F)F)c1	43	0.34	19	3.4	–	0.033	0	45	–	3.4	4.7	–	0.023
CC(C)C[C@H](NC(=O)[C@@H]1CCCN1C(=O)CNC(=O)[C@H](Cc1ccccc1)NC(=O)CNC(=O)[C@@H](C)NC(=O)[C@@H](N)Cc1ccc(O)cc1)C(=O)N[C@@H](Cc1c[nH]c2ccccc12)C(=O)OCc1cc(C(F)(F)F)cc(C(F)(F)F)c1 (H-Y[dA]GFGPLW-{OBzl(3,5-(CF3)2)})	34	0.38	5.4	–	–	0.042	0	36	0.05	–	–	–	–
CCCC[C@@H](C(=O)N1CCC[C@H]1C(=O)N[C@@H](CC(C)C)C(=O)N[C@@H](Cc1c[nH]c2ccccc12)C(=O)OCc1cc(C(F)(F)F)cc(C(F)(F)F)c1)N(C)C(=O)[C@H](Cc1ccccc1)NC(=O)CNC(=O)[C@@H](C)NC(=O)[C@@H](N)Cc1ccc(O)cc1	290	–	4.6	–	12	–	2	–	0.36	–	–	–	–

Reference: ChEMBL document CHEMBL1143706, “Design, synthesis, and biological evaluation of novel bifunctional C-terminal-modified peptides for delta/mu opioid receptor agonists and neurokinin-1 receptor antagonists” (J Med Chem, 2007)
